Screen size: about 360,000 compounds; about 5,400 (1.5%) were called active.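 How the source made its calls: active means inhibition above a per-plate cutoff, the mean inhibition of test compounds on that plate plus 3 SD (cut at about 49% in these data); inactive means the rest.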 The full list was thinned out, with actives kept by preference.
biological target: Trace amine-associated receptor 1 (Homo sapiens) (UniProt Q96RJ0); experiment: human TAAR1 antagonists, primary screen, Fluo-8 calcium fluorescence, CHO RD-HGA16 cells (AID 624466); settings: CHO RD-HGA16 TAAR1, Fluo-8 calcium fluorescence, antagonist; at 3 µM; stronger effect = higher value;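 further: 0% = DMSO plus EC80 beta-PEA response and 100% = DMSO alone without agonist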
Sequence (Q96RJ0 whole entry, looked up): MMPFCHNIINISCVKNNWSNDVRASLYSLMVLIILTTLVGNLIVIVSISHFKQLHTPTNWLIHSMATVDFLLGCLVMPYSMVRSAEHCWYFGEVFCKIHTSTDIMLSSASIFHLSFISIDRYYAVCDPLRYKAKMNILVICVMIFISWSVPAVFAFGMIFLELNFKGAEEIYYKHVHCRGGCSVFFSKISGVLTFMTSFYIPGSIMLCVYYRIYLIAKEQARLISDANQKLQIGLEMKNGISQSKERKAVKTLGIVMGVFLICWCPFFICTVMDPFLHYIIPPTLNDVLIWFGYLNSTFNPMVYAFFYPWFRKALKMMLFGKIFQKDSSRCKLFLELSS
In short: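 Material: RD-HGA16 CHO cells with stable hTAAR1 and Gα16; Dosing: single nominal final test compound concentration of 3 µM; Schedule: seeding 17-24 h prior, 75-min 37 °C, 30-min RT dye loading; Detection: kinetic Fluo-8 calcium fluorescence measurement; Measure: % inhibition from peak post-agonist over basal fluorescence ratio; Benchmarks: vehicle and agonist controls.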

Structure (SMILES) | inhibition
Nc1c(C(=O)c2cccs2)sc2nsc(SCCN3CCCCC3)c12 | 61.2% (active)
Cc1ccc(-c2nnc(SCC(=O)N/N=C/c3cccs3)n2-c2ccc(C)cc2)cc1 | 7.24% (inactive)
O=S1(=O)CCO[C@H]2Cc3ccccc3[C@H]2N1Cc1ccccc1 | 9.98% (inactive)
CN(C)c1ccc(/C=C2\NC(=S)N(Cc3ccccc3)C2=O)cc1 | 74.3% (active)
COCc1cc(=O)[nH]c(SC)n1 | -6.85% (inactive)
Cc1ccccc1CN1C(=O)CSCC1(C)C(=O)Nc1c(C)cccc1C (stereo not drawn) | -0.37% (inactive)
COCCCn1cc(CN2CC(N(C)C)CS2(=O)=O)nn1 (stereo not drawn) | -29.3% (inactive)
CC1Cc2[nH][nH]c(=O)c2C(C2CC2)O1 (stereo not drawn) | -0.95% (inactive)
O=C(COC(=O)CCCSc1nc2ccccc2[nH]1)Nc1ccc(Oc2ccccc2)cc1 | 67.1% (active)
Cc1ccc(CN(CC(=O)NC2CCCCC2)C(=O)c2csnn2)cc1 | 10.9% (inactive)
CC(C)C[C@@H]1COc2cc(N3CCC[C@@H]3CO)ccc2S(=O)(=O)N1 | -24.6% (inactive)
CC1CCCN(C(C(=O)Nc2ccc(C(C)C)cc2)c2ccc3c(c2)OCO3)C1 (stereo not drawn) | -12.3% (inactive)
CC(C)Oc1cc(F)ccc1-c1cc(C(=O)Nc2ccc(F)cc2)[nH]n1 | 68.5% (active)
CC(=O)N1CCN(Cc2cc(=O)oc3cc(C)ccc23)CC1 | -3.73% (inactive)
Brc1ccc(-c2csc(N/N=C/c3cccnc3)n2)cc1 | 15.8% (inactive)
CC(=O)OCCN(CCCn1c(-c2ccncc2)nc2ccccc21)c1nc(-c2ccc(C)cc2)cs1 | 53.5% (active)
CC(=O)N1CCCc2cc(S(=O)(=O)N3CCCC(C(=O)N4CCN(c5cccc(Cl)c5)CC4)C3)ccc21 (stereo not drawn) | 83.6% (active)
O=C(NNC(=O)c1ccccc1O)c1ccccc1O | -13.5% (inactive)
CSCCC(NC(=O)COc1ccccc1)C(=O)OCC(=O)c1cc2ccccc2o1 (stereo not drawn) | 50% (active)
CCCCCCCCN1C(=O)[C@@H](CC(=O)N2CCN(C(=O)OCC)CC2)C[C@@]2(C(=O)OC)C1=C[C@H](C1CCCC1)O[C@@H]2C | -10.4% (inactive)
O=C(C1=C[C@H](c2ccc(C(F)(F)F)cc2)C[C@H](OCc2ccc(CO)cc2)O1)N1CCN(Cc2ccccc2)CC1 | 7.66% (inactive)
COC(=O)c1ccc2nc(-c3ccccc3)c(Cc3ccc(OC)cc3C)n2c1 | 3.43% (inactive)
COc1cccc(N(C(=O)C2COc3ccccc3O2)C(C(=O)NC2CCCCC2)c2ccc(O)cc2)c1 (stereo not drawn) | -14.6% (inactive)
COc1cc(NC(=O)c2cc(-c3ccc(F)cc3OC(C)C)n[nH]2)cc(OC)c1OC | 47.6% (inactive)
O=C1CCC/C=C/C[C@@H](CC(=O)N(CCO)Cc2ccccc2)C(=O)NC[C@H](c2ccccc2)O1 | -5.27% (inactive)
CCCNC(=O)c1cc2c(c(-c3cccc(-c4ccc(C#N)cc4)c3)n1)[C@@H](CCO)N(C(=O)CC)C2 | -3.02% (inactive)
COc1ccc(NC(=O)[C@H](NC(=O)[C@@H]2Cc3ccccc3CN2)c2ccccc2)cc1 | -18% (inactive)

Structure (SMILES) | inhibition
C[C@H](NC(=O)c1nc[nH]c1C(=O)N[C@@H](C)C(=O)OC(C)(C)C)C(=O)OC(C)(C)C | 0.46% (inactive)
CCCCCCCCN1C(=O)[C@@H](CC(=O)NCc2ccccc2)C[C@@]2(C(=O)OC)C1=C[C@H](C(C)(C)C)O[C@@H]2C | -4.61% (inactive)
CN(CC(=O)NCc1ccc(Cl)cc1)S(=O)(=O)c1cccs1 | -2.12% (inactive)
CN=C(NC#N)NCCSCc1nc[nH]c1C | -15.6% (inactive)
CC(=O)N1CCN(C(=O)c2cc(-c3ccc(Cl)s3)nc3ccccc23)CC1 | 52% (active)
COc1ccc2[nH]c(=O)c(CN(Cc3cccnc3)S(=O)(=O)c3ccccc3F)cc2c1 | 69.4% (active)
COc1ccc(CNC(=O)C2(CC3CC(c4ccccc4)=NO3)CCN(C(=O)c3cccc(O)c3)CC2)cc1 (stereo not drawn) | 33.5% (inactive)
Oc1ccc(/C=N/Nc2nc(-c3ccccc3F)nc3ccccc23)c(O)c1 | 82.1% (active)
Cc1ccc(Cn2c(C)c(C(=O)NCc3ccccc3C(F)(F)F)sc2=O)cc1 | 24% (inactive)
CCCc1c(-c2ccccc2F)ncn1Cc1ccccc1OC | -7.18% (inactive)
Cc1ccc(C)c(N2CCN(C(=O)CCCn3c(=O)c4cccn4c4cccnc43)CC2)c1 | 26% (inactive)
CN1C(=O)C2CC(O)C(SC3CC4C(=O)N(C)C(=O)C4CC3O)CC2C1=O (stereo not drawn) | 2.98% (inactive)
C=CCn1c(SCc2c(C(=O)OC)sc(N)c2C(=O)OC)nnc1-c1ccc(Cl)cc1 | 34.7% (inactive)
CCOC(=O)CCCNC(=O)COC(=O)c1cc(Br)c(Br)s1 | -4.99% (inactive)
c1ccc(Cn2nnc3c(NCC4CC4)ncnc32)cc1 | -5.34% (inactive)
CCOC(=O)/C=C/c1ccccc1O | -4.54% (inactive)
C[C@H]1[C@H](c2ccccc2)Oc2cc(Br)ccc2S(=O)(=O)N1Cc1cccc(F)c1 | 0.32% (inactive)
NC(=O)COc1ccc(/C=N/NC(=O)C2CCCN2S(=O)(=O)c2ccc(Cl)cc2)cc1 (stereo not drawn) | 15.8% (inactive)
CC(C)C[C@H]1CNC(=O)C(=O)N1C[C@H]1CCCN1C[C@H](Cc1ccc(O)cc1)N1C[C@H](CC(C)C)N(CC2CCCCCC2)C(=O)C1=O | 6.77% (inactive)
COC(=O)[C@@]12C[C@@H](CC(=O)NCCCCc3ccccc3)C(=O)N(CCc3ccc(OC)c(OC)c3)C1=CCC(C)(C)C2 | 22.4% (inactive)
O=C(c1ccc(Cl)cc1)n1cnc2ccccc21 | -8.66% (inactive)
O=C(CN1CCSCC1)N/N=C/c1ccc(Cl)cc1 | -17.2% (inactive)
COc1ccc(C(=O)OCC(=O)c2ccc(C)c(S(=O)(=O)N3CCOCC3)c2)cc1OC | 47.7% (inactive)
Cc1cc(OCCCCOc2ccc(C#N)cc2)ccc1[N+](=O)[O-] | 51.1% (active)
Cc1cc(Br)ccc1NC(=O)c1sc2ncn(CC(=O)N3CCN(c4ccccn4)CC3)c(=O)c2c1C | 12% (inactive)
CN[C@H]1C[C@H]2c3cc(Oc4ccccc4C)ccc3CCN2C(=O)[C@H]1[C@H](C)O | 0.22% (inactive)

From PubChem BioAssay AID624466 (The Scripps Research Institute Molecular Screening Center, 2012)
